Results published in ChEMBL document CHEMBL1255289, “In vitro antifungal activities of isavuconazole (BAL4815), voriconazole, and fluconazole against 1,007 isolates of zygomycete, Candida, Aspergillus, Fusarium, and Scedosporium species” (2008).

Key:
Type in all cases: functional
Aspergillus terreus = experiment: Antifungal activity against Aspergillus terreus isolates after 48 hrs by CLSI M38-A procedure based assay
Procedure, shortened: (§1)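 Aspergillus isolates tested by CLSI M38-A broth microdilution at final 0.015–16 µg/ml and 35°C. Plates were read macroscopically at 48 h. The MIC was the lowest concentration producing complete inhibition of growth (MIC-0).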

Aspergillus fumigatus = experiment: Antifungal activity against Aspergillus fumigatus isolates after 48 hrs by CLSI M38-A procedure based assay; procedure, shortened: as §1
Aspergillus flavus = experiment: Antifungal activity against Aspergillus flavus isolates after 48 hrs by CLSI M38-A procedure based assay; procedure, shortened: as §1
Aspergillus niger = experiment: Antifungal activity against Aspergillus niger isolates after 48 hrs by CLSI M38-A procedure based assay; procedure, shortened: as §1
Aspergillus sp. = experiment: Antifungal activity against Aspergillus sp. isolates after 48 hrs by CLSI M38-A procedure based assay; procedure, shortened: as §1
Candida parapsilosis = experiment: Antifungal activity against Candida parapsilosis isolates after 48 hrs by CLSI M27-A2 procedure based assay
Procedure, shortened: (§2)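 Candida isolates tested by CLSI M27-A2 broth microdilution at final 0.015–16 µg/ml, or 0.125–128 µg/ml for the comparator azole. Incubation was at 35°C with a visual read at 48 h. MIC-2 was the lowest concentration giving a prominent turbidity drop, about 50% growth inhibition.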

Candida albicans = experiment: Antifungal activity against Candida albicans isolates after 48 hrs by CLSI M27-A2 procedure based assay; procedure, shortened: as §2
Mucor [1] = experiment: Antifungal activity against Mucor isolates assessed as lowest compound concentration that produced complete inhibition of microbial growth after 24 hrs by CLSI M38-A procedure based assay
Procedure, shortened: (§3)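 Zygomycete isolates subcultured on potato dextrose or Sabouraud agar, then tested by CLSI M38-A broth microdilution. Drugs were serially diluted in plates at final 0.015–16 µg/ml and incubated at 35°C. Plates were read by eye at 24 h. MIC-0 was the lowest concentration giving complete growth inhibition.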

Mucor [2] = experiment: Antifungal activity against Mucor isolates assessed as lowest compound concentration that produced slight growth or approximately 25% of that of growth control after 24 hrs by CLSI M38-A procedure based assay
Procedure, shortened: (§4)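 Clinical isolates were kept at –70°C as spore suspensions in sterile water and subcultured on potato dextrose or Sabouraud agar before testing. Broth microdilution used DMSO stocks in trays stored at –70°C, with final drug 0.015–16 µg/ml.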

Rhizopus [3] = experiment: Antifungal activity against Rhizopus isolates assessed as lowest compound concentration that produced complete inhibition of microbial growth after 24 hrs by CLSI M38-A procedure based assay; procedure, shortened: as §3
Rhizopus [4] = experiment: Antifungal activity against Rhizopus isolates assessed as lowest compound concentration that produced slight growth or approximately 25% of that of growth control after 24 hrs by CLSI M38-A procedure based assay
Procedure, shortened: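 Rhizopus isolates tested by CLSI M38-A broth microdilution at final 0.015–16 µg/ml, 35°C, read by eye at 24 h.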

Absidia [5] = experiment: Antifungal activity against Absidia isolates assessed as lowest compound concentration that produced complete inhibition of microbial growth after 24 hrs by CLSI M38-A procedure based assay; procedure, shortened: as §3
Absidia [6] = experiment: Antifungal activity against Absidia isolates assessed as lowest compound concentration that produced slight growth or approximately 25% of that of growth control after 24 hrs by CLSI M38-A procedure based assay; procedure, shortened: as §4
Cunninghamella [7] = experiment: Antifungal activity against Cunninghamella isolates assessed as lowest compound concentration that produced complete inhibition of microbial growth after 24 hrs by CLSI M38-A procedure based assay; procedure, shortened: as §3
Cunninghamella [8] = experiment: Antifungal activity against Cunninghamella isolates assessed as lowest compound concentration that produced slight growth or approximately 25% of that of growth control after 24 hrs by CLSI M38-A procedure based assay; procedure, shortened: as §4
Syncephalastrum [9] = experiment: Antifungal activity against Syncephalastrum isolates assessed as lowest compound concentration that produced complete inhibition of microbial growth after 24 hrs by CLSI M38-A procedure based assay; procedure, shortened: as §3
Syncephalastrum [10] = experiment: Antifungal activity against Syncephalastrum isolates assessed as lowest compound concentration that produced slight growth or approximately 25% of that of growth control after 24 hrs by CLSI M38-A procedure based assay; procedure, shortened: as §4
Scedosporium apiospermum [11] = experiment: Antifungal activity against Scedosporium apiospermum isolates assessed as lowest compound concentration that produced complete inhibition of microbial growth after 24 hrs by CLSI M38-A procedure based assay
Scedosporium apiospermum [12] = experiment: Antifungal activity against Scedosporium apiospermum isolates assessed as lowest compound concentration that produced slight growth or approximately 25% of that of growth control after 24 hrs by CLSI M38-A procedure based assay
[13] = Lodderomyces parapsilosis, 48 h

C[C@@H](c1nc(-c2ccc(C#N)cc2)cs1)[C@](O)(Cn1cncn1)c1cc(F)ccc1F [ISAVUCONAZOLE]
1 mg/L: MFC50 (Aspergillus terreus) | MFC90 (Aspergillus terreus) | MIC50 (Aspergillus terreus; Aspergillus terreus, 48 h) | MIC90 (Aspergillus terreus; Aspergillus terreus, 48 h) | MFC50 (Aspergillus fumigatus) | MFC90 (Aspergillus fumigatus) | MIC50 (Aspergillus fumigatus; Aspergillus fumigatus, 48 h) | MIC90 (Aspergillus fumigatus; Aspergillus fumigatus, 48 h) | MFC50 (Aspergillus flavus) | MFC90 (Aspergillus flavus) | MIC50 (Aspergillus flavus; Aspergillus flavus, 48 h) | MIC90 (Aspergillus flavus; Aspergillus flavus, 48 h) | MFC50 (Aspergillus niger) | MIC50 (Aspergillus niger; Aspergillus niger, 48 h) | MIC50 (Mucor [2]) | MFC (Rhizopus [3]; Rhizopus, 24 h) | MIC (Rhizopus [3]; Rhizopus, 24 h) | MIC50 (Rhizopus [3]; Rhizopus, 24 h) | MIC (Absidia [5]) | MFC (Syncephalastrum [9]) | MIC50 (Scedosporium apiospermum [12])
0.25 mg/L: MFC (Aspergillus terreus; Aspergillus terreus, 48 h) | MFC (Aspergillus niger; Aspergillus niger, 48 h) | MFC (Aspergillus sp.) | MIC (Aspergillus sp.) | MIC (Syncephalastrum [9])
0.5 mg/L: MFC (Aspergillus flavus; Aspergillus flavus, 48 h) | MIC (Rhizopus [4]) | MIC50 (Rhizopus [4]) | MIC (Absidia [6]) | MIC (Cunninghamella [8])
2 mg/L: MFC90 (Aspergillus niger) | MIC90 (Aspergillus niger; Aspergillus niger, 48 h) | MFC (Mucor [1]; Mucor, 24 h) | MIC50 (Mucor [1]; Mucor, 24 h) | MIC (Cunninghamella [7]) | MFC (Scedosporium apiospermum [11]; Scedosporium apiospermum, 24 h)
0.03 mg/L: MFC (Candida parapsilosis; [13]) | MIC90 (Candida parapsilosis; [13]) | MFC (Candida albicans; Candida albicans, 48 h) | MIC50 (Candida albicans; Candida albicans, 48 h)
16 mg/L: MFC90 (Candida parapsilosis) | MIC90 (Mucor [1]; Mucor, 24 h) | MIC90 (Rhizopus [3]; Rhizopus, 24 h) | MFC (Cunninghamella [7])
0.125 mg/L: MFC (Aspergillus fumigatus; Aspergillus fumigatus, 48 h) | MIC (Syncephalastrum [10])
4 mg/L: MFC50 (Candida parapsilosis) | MFC50 (Rhizopus [3]) | MIC90 (Rhizopus [4]) | MFC (Absidia [5]) | MIC50 (Scedosporium apiospermum [11]; Scedosporium apiospermum, 24 h) | MIC90 (Scedosporium apiospermum [11]; Scedosporium apiospermum, 24 h)
8 mg/L: MFC50 (Mucor [1]) | MIC90 (Mucor [2]) | MFC50 (Scedosporium apiospermum [11])
< 0.015 mg/L: MIC (Candida parapsilosis; [13]) | MIC50 (Candida parapsilosis; [13]) | MIC90 (Candida albicans; Candida albicans, 48 h)
>16 mg/L: MFC50 (Candida albicans) | MFC90 (Candida albicans) | MFC90 (Mucor [1]) | MFC90 (Rhizopus [3]) | MFC90 (Scedosporium apiospermum [11])
